Source: PubChem BioAssay
Most compounds without a hit are left out; they make up all but 2.9% or so of the library.
Wee1 stabilizer – Wee1 degradation inhibitors, primary screen, cell-based, HeLa, Wee1K328M-luciferase, luminescence | HeLa Luc-Wee1K328M stability; 100% = proteasome inhibitor MG132 effect | reporter increase, % at 5 µM | 1.2% of 220,000 active | AID 1321, 2008;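 active = activation above the mean of all tested compounds plus 3 SD, set per screening run, cut at about 8.8% in these data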;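 also: cells exposed to compound for 20 h before luminescence read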
Target sequence (P30291 whole entry K328M): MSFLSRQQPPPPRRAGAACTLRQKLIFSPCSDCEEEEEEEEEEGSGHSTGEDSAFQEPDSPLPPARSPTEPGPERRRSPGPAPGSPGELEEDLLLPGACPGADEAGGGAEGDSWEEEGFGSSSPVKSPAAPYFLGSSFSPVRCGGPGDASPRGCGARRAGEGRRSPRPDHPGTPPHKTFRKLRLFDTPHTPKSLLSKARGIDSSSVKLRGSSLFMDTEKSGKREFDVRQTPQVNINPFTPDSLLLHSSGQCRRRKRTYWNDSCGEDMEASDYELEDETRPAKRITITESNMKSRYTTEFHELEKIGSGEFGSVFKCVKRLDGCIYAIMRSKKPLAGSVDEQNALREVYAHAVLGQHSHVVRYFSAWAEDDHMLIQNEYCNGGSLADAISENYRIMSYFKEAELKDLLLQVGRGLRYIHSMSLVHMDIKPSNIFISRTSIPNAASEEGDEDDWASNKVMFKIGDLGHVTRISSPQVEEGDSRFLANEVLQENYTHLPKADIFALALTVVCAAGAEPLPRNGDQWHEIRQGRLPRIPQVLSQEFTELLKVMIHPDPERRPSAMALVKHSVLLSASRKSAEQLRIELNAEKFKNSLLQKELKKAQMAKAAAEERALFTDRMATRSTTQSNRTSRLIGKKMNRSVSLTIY
b-catenin transl – modulators of beta-catenin nuclear translocation, primary screen, imaging, HeLa cells, immunofluorescence, high-content. nuclear translocation activity, % at 5 µM. 0.3% of 190,000 active;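 active = nuclear translocation activity above 50% at 5 µM, with a well cell count of 50 or more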;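 also: per-cell ratio of nuclear to cytoplasmic median beta-catenin stain intensity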
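Test system: human HeLa cells, endogenous beta-catenin. Times: 24 h compound exposure, 37°C. Measured by: beta-catenin immunofluorescence imaging with DAPI.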
Ins promoter up – insulin promoter activators in MIN6 cells, imaging, high-content screening, mouse beta cells. MIN6 insulin promoter-GFP reporter; hits give high values. AID 1625, 2009. 0.3% of 190,000 active. z-score at 5 µM;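 active = z-score above 3 at 5 µM with at least 500 cells counted in the well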
Autophagy HCS – autophagy modulators in MEF cells, primary screen, imaging, high-content, MEF GFP-LC3. 0.98% of 190,000 active. AID 463193, 2010. calls only at 10 µM (by protocol). MEF GFP-LC3 puncta imaging; test concentration mostly 10 µM;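 active = percentage of spot-positive cells more than 3 SD above its plate mean, without a fluorescence outlier flag or 80% toxicity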
MT stabilize HCS – microtubule stabilizers in HeLa cells, primary screen, imaging, high-content imaging. HeLa tubulin immunostaining HCS, 24 h; share of cells brighter than vehicle mean+2SD. % tubulin-high responders, % at 10 µM. 0.83% of 200,000 active. AID 2205, 2009;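 active = plate Z-score above 3 for both tubulin-high and condensed-nucleus cell shares, with cell loss under 80%, at 10 µM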;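 also: anti alpha tubulin signal scored within the nucleus-defined area of each cell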
Of the large screens only hits and unclear results are named; the others gave an inactive call.

Nc1ncnc2c1C1(CCCCC1)Cc1ccccc1-2	none
Cc1nc2ccc(NC(=O)N3CCOCC3)cc2nc1C	none
N#Cc1cc2c(nc1S(=O)(=O)Cc1ccccc1)CCCC2	none
CC1=C(C(=O)Nc2cccc(F)c2)C(c2ccsc2)C2=C(CC(C)(C)CC2=O)N1 (stereo not given)	b-catenin transl 76, MT stabilize HCS 12
O=C1/C(=C\c2ccccc2)CCc2c1[nH]c1ccccc21	MT stabilize HCS 21.3
COC(=O)c1sccc1NC(=O)C1CCCCC1C(=O)O (stereo not given)	none
Cc1onc(-c2ccccc2)c1C(=O)Nc1ccccc1N1CCOCC1	none
Brc1ccc2c(c1)C(C1=NCCN1)c1ccccc1CS2 (stereo not given)	b-catenin transl 51
CC1CN(Cc2ccccc2)c2ccccc2NC1=S (stereo not given)	none
CN(C)c1ccc(/C=C(\C#N)C(=O)c2ccccc2)cc1	Wee1 stabilizer 9.3 (no result: Autophagy HCS, MT stabilize HCS)
O=C(Nc1nnc(-c2ccccc2)o1)Nc1ccc(F)cc1F	none
CSc1ccccc1C(=O)NC1CCCC1	Wee1 stabilizer 8.9 (no result: b-catenin transl)
S=C(NC1CCCCC1)NC1CC2C=CC1C2 (stereo not given)	Wee1 stabilizer 9.2 (no result: Autophagy HCS, MT stabilize HCS)
CCOC(=O)c1c(C)c(C(=O)Nc2ccc3c(c2)OCCO3)c(C)n1C	Wee1 stabilizer 9.2
CCC/C(=N/Nc1ccc(Cl)cc1)c1cnnc(-c2ccccc2)n1	Autophagy HCS active (no result: b-catenin transl, Ins promoter up)
CC(=O)c1c(C)[nH]c(C(=O)NCc2cccc(Cl)c2)c1C	none
Cc1nc(NCc2ccc3c(c2)OCO3)c2nnn(Cc3ccccc3)c2n1	Autophagy HCS active
COc1ccc(NC(=O)/C=C/c2cc(Br)ccc2OC)cc1	none
O=[N+]([O-])c1ccc2c(c1)C(O)n1nc(-c3ccc(Cl)cc3Cl)nc1S2 (stereo not given)	Wee1 stabilizer 13
Cc1ccc(NC(=O)CCSCCc2ccccn2)cc1	none
N#CCSc1nnc(-c2ccccc2O)n1Cc1ccccc1	Wee1 stabilizer 11
NC(=O)c1cc2c3ccccc3ccn2c1-c1ccccc1	b-catenin transl 102, Ins promoter up inconclusive (no result: Autophagy HCS, MT stabilize HCS)
CC(=O)Cc1nsc(NC(=O)c2ccc(-c3ccc(Cl)cc3Cl)o2)n1	none (no result: b-catenin transl)
O=C(Cn1c(=S)[nH]c2ccccc2c1=O)NCCc1ccccc1	Wee1 stabilizer 9.5
C=CCNC(=O)/C(C#N)=C/c1cc(Br)ccc1OC	Wee1 stabilizer 11 (no result: Ins promoter up)
CCOC(=O)c1c(C)c(C(=O)NCCOC)c(C)n1CC	none
O=C(Nc1ccc(F)cc1F)c1c(C(F)(F)F)ccnc1Oc1ccccc1	none (no result: Autophagy HCS, MT stabilize HCS)
CCOc1ccc(N2CC(O)=C(c3nc4ccccc4c(=O)[nH]3)C2=N)cc1	none
COc1cccc(/C=N/NC(=O)CCn2cnc3ccccc32)c1	Ins promoter up 3.7 (no result: Autophagy HCS, MT stabilize HCS)
O=C(NCc1cccs1)C1CCN(c2ccc(S(=O)(=O)N3CCOCC3)cc2Cl)CC1	b-catenin transl 106, MT stabilize HCS 27
CCOC(=O)/C=C1\SCC(=O)N1CC(=O)NC(C)c1ccc(F)cc1 (stereo not given)	none
CC(C)(C)NC(=O)C1Cc2ccccc2CN1 (stereo not given)	none
CCn1cc(CNCc2cn(C)nc2-c2ccc(C3CCCCC3)cc2)cn1	none
CCOC(=O)C1CCN(CCC(=O)Nc2ccc(F)cc2)CC1	none
COCCNC(=O)/C(C#N)=c1\s/c(=C\c2ccccc2OC(F)F)c(=O)n1Cc1ccccc1	Autophagy HCS active
CC(=O)c1cccc(NC(=O)/C=C/c2ccc([N+](=O)[O-])s2)c1	Ins promoter up inconclusive
Cc1cccc(Cc2c(C)nc3nc(SCC(=O)NCc4ccco4)nn3c2C)c1	MT stabilize HCS 20
O=C(COc1ccccc1)N/N=C/c1ccc(O[C@@H]2O[C@H](CO)[C@@H](O)[C@H](O)[C@H]2O)cc1	Wee1 stabilizer 10
CCOC(=O)c1c(C)c(C(=O)Nc2cc(F)ccc2F)c(C)n1C	MT stabilize HCS 13
C/C(=N\NC(=S)Nc1cc(S(=O)(=O)N2CCOCC2)ccc1Cl)c1ccc(N2CCOCC2)cc1	none (no result: Autophagy HCS, MT stabilize HCS)
Cc1ccc2nc(-c3ccc(NC(=S)NC(=O)C(C)C)cc3)sc2c1	none
CC(=O)Cc1nsc(NC(=O)c2ccc(-c3cccc(C(F)(F)F)c3)o2)n1	Autophagy HCS active
CCC1CCCCN1S(=O)(=O)c1ccc(NC(=O)CSc2ncccc2C(=O)O)cc1 (stereo not given)	Autophagy HCS active
Cc1cc(Br)ccc1NC(=O)c1ccccc1-c1ccccc1	none
CCn1nc(C)c(C(=O)Nc2cc(Oc3ccc(Cl)cc3)cc([N+](=O)[O-])c2)c1C	MT stabilize HCS 29.5
COc1ccc(N(C(=O)c2ccccc2C)S(=O)(=O)c2cccs2)cc1	b-catenin transl 99, MT stabilize HCS 16
CCC(C)c1ccc(NC(=O)C/C(C)=N/NC(=O)c2cnccn2)cc1 (stereo not given)	none
COC(=O)c1ccc(NC(=O)CN2CCC(NC(=O)c3ccco3)CC2)cc1	Wee1 stabilizer 11
O=C(CC1C(=O)NCCN1Cc1cccc(Oc2ccccc2)c1)NCCCn1cccn1 (stereo not given)	none
CCc1ccc2nc3sc(C(=O)N4CCc5ccccc54)c(N)c3cc2c1	Ins promoter up 4.93, Autophagy HCS active
O=[N+]([O-])c1cc(Oc2cccnc2)cc([N+](=O)[O-])c1	Autophagy HCS active (no result: b-catenin transl)
CCCCn1c(SCC(=O)O)nc2ccccc21	Ins promoter up 3.5
COc1ccc(OC)c(S(=O)(=O)N2c3ccccc3CC2C)c1 (stereo not given)	none (no result: Ins promoter up)
COc1ccc(C(=O)NCCCc2nc3ccccc3n2Cc2ccccc2C)cc1OC	Autophagy HCS active
CN(C)c1ccc(/C=C(\C#N)c2ccccc2)cc1	Wee1 stabilizer 16 (no result: Autophagy HCS, MT stabilize HCS)
COc1ccc(/C=C/C(=O)N(C)c2ccccc2C(=O)O)cc1	none
Oc1ccc(Cl)cc1C(C#Cc1ccccc1)N1CCOCC1 (stereo not given)	none
CC(=O)c1ccc(N=c2scc(C)n2C(C)C)cc1	none
Oc1cc2ccccc2cc1-c1n[nH]c(=S)o1	Wee1 stabilizer 8.9
CC(=O)OCCCN1c2ccccc2Nc2nnc(-c3ccccc3)cc21	Wee1 stabilizer 9.1
CCOc1cc(Br)ccc1S(=O)(=O)N1CCC(C(N)=O)CC1	none (no result: b-catenin transl)
Cc1cc(/C=C2\C(=N)N3N=C(C(C)C)SC3=NC2=O)c(C)n1Cc1ccccc1	none (no result: Autophagy HCS, MT stabilize HCS)
Cc1cc2[nH]c3c(c[n+](C)c4ccccc34)c2cc1C	b-catenin transl inconclusive, Ins promoter up inconclusive, Autophagy HCS active
Cc1noc(C)c1CS(=O)(=O)c1ccc(Br)cc1	Ins promoter up 3.2
N=c1c2c(-c3ccccc3)c(-c3ccccc3)n(Cc3ccco3)c2ncn1CCN1CCOCC1	Autophagy HCS active
CCOc1ccsc1C(=O)O	none (no result: Autophagy HCS, MT stabilize HCS)
